Assay results from publication PMC10466730 (Cancer cell, 2023).
Read-outs that look alike come from different tables or passages of the source.

Tests used:
MOLM-13 cells [1] = test: Viability assay in MOLM-13 cells; format: cell-based, human; conditions: MOLM-13, 72 h; for IC50: Homo sapiens
Outline: (§1)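 Human AML cell lines were plated at 10,000 cells per well with increasing test compound up to 100 μM for 72 h at 37 °C, 5% CO₂. CellTiter-Glo was added 1:1 for 15 min at room temperature and luminescence was read; MTT was used as an alternative read-out. Percent viability was fitted by non-linear regression to give IC50. Three independent experiments, triplicates.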

IKZF2 = IKZF2 (Homo sapiens, UniProt Q96SW2+Q9UKS7); test: Western blot of IKZF2 in MOLM-13 cells; format: cell-based; conditions: MOLM-13, 24 h
Outline: (§2)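 MOLM-13 cells (1 × 10⁶) were treated 24 h with test compound diluted from DMSO stocks. Cells were pelleted, washed with PBS, lysed in Laemmli buffer by vortexing for 10 min, and boiled at 95 °C for 5 min. Lysates were resolved on 4–15% gradient SDS-PAGE, transferred to PVDF and immunoblotted with target-specific antibodies.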

CK1α = CK1α (Homo sapiens, UniProt P48729+Q96SW2); test: Western blot of CK1α in MOLM-13 cells; format: cell-based; conditions: for CK1α degradation (Western blot): MOLM-13
Outline: as §2

Pharmacokinetics in mice = format: in vivo, mouse; conditions: plasma, ip
Outline: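 Single intraperitoneal doses in DMSO: one test compound at 5 or 50 mg/kg in male CD1 mice, another at 223 mg/kg in female Crbn^I391V mice. Plasma was collected at set times and compound levels were measured by HPLC.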

Solubility in DMSO = format: physicochemical
MLL-AF9 Crbn^I391V cells [2] = test: Pharmacodynamics in BL6 mice transplanted with MLL-AF9 Crbn^I391V cells; format: in vivo, mouse
MLL-AF9 Crbn^I391V cells [3] = test: Efficacy in BL6 mice transplanted with MLL-AF9 Crbn^I391V cells; format: in vivo
MOLM-13 cells [4] = test: Efficacy in NSG mice transplanted with MOLM-13 cells; format: in vivo; conditions: for survival: vs DMSO
AML PDX#2 = test: Efficacy in NSG mice transplanted with AML PDX; format: in vivo, mouse
[5] = Toxicity in the hematopoietic system of Crbn^I391V mice; format: in vivo, mouse; conditions: four rounds of 223 mg/kg, weekly
Outline: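 Female Crbn^I391V mice aged 8–12 weeks received DMSO or 223 mg/kg test compound once weekly for four rounds. They were sacrificed 4 weeks later. Blood was analysed on a hematology analyser, and stem/progenitor compartments were assessed by flow cytometry.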

MLL-AF9 Crbn^I391V cells [6] = test: Efficacy in Crbn^I391V mice transplanted with MLL-AF9 Crbn^I391V cells; format: in vivo, mouse; conditions: 223 mg/kg weekly, non-irradiated Crbn^I391V mice
panel of AML cell lines = test: Viability assay in a panel of AML cell lines; format: cell-based, human; conditions: AML cell lines with various oncogenic mutations, 72 h
Outline: as §1

[7] = system: MLL-AF9 leukemic bone marrow Crbn^I391V cells; test: Viability assay in MLL-AF9 leukemic bone marrow Crbn^I391V cells; format: cell-based; conditions: Mus musculus, MLL-AF9, 72 h, read-out: IC50 (proliferation)
[8] = system: normal bone marrow Crbn^I391V cells; test: Viability assay in normal bone marrow Crbn^I391V cells; format: cell-based; conditions: Mus musculus, 72 h, read-out: IC50 (proliferation)
AML PDX cells = test: Viability assay in AML PDX cells; format: cell-based, human; conditions: read-out: IC50 (viability); two AML PDX samples, 2 days, Figure 5D
Outline: (§3)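 AML PDX cells or normal human bone marrow cells were plated at 10,000 cells per well with increasing test compound concentrations and cultured for 2 days at 37 °C, 5% CO₂. Viability was read by CellTiter-Glo luminescence or MTT absorbance, normalized to percent viability, and fitted by non-linear regression.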

[9] = system: healthy bone marrow cells; test: Viability assay in healthy bone marrow cells; format: cell-based; conditions: Homo sapiens, Bone marrow cell, 48 h, read-out: IC50 (viability)
Outline: as §3

CK1α-GFP fusion protein = CK1α-GFP fusion protein (Homo sapiens, UniProt P48729+Q96SW2); test: Flow cytometry degradation assay, HEK293T CK1α-GFP; format: cell-based; conditions: 5 h
[10] = target: IKZF2(zinc finger 2)-GFP fusion protein (Homo sapiens, UniProt Q96SW2+Q9UKS7); test: Flow cytometry degradation assay, HEK293T IKZF2; format: cell-based; conditions: HEK293T IKZF2(zinc finger 2)-GFP, 24 h
IKZF1(zinc finger 2)-GFP = IKZF1(zinc finger 2)-GFP (Homo sapiens, UniProt Q13422); test: Flow cytometry degradation assay, HEK293T IKZF1; format: cell-based; conditions: HEK293T IKZF1(zinc finger 2)-GFP
GSPT1-GFP = GSPT1-GFP (Homo sapiens, UniProt P15170+Q96SW2); test: Flow cytometry degradation assay, HEK293T GSPT1-GFP; format: cell-based
CRBN = CRBN (Homo sapiens, UniProt Q96SW2); test: HTR-FRET Cereblon binding assay
[11] = target: His-CULT and streptactin-CK1α (Homo sapiens, UniProt P48729+Q96SW2); test: AlphaScreen ternary complex between CRBN and CK1α; format: binding; conditions: compared with lenalidomide
Outline: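 CK1α–CRBN ternary complex by AlphaScreen in 1× AlphaScreen buffer (3× stock: 150 mM HEPES pH 7.4, 450 mM NaCl, 0.3% BSA, 0.03% Tween 20). Streptactin-CK1α (600 nM solution) and CULT (500 nM solution) were mixed with a 2-fold serial dilution of test compound in 3% DMSO/buffer, in triplicate, for 1 h at 25 °C. Streptactin acceptor and nickel chelate donor beads were then added for 1 h at 25 °C in the dark before reading.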

IKZF1 = IKZF1 (Homo sapiens, UniProt Q13422); test: Western blot of IKZF1 in MOLM-13 cells; format: cell-based; conditions: MOLM-13, 24 h
Outline: as §2

IKZF3 = IKZF3 (Homo sapiens, UniProt Q9UKT9); test: Western blot of IKZF3 in MOLM-13 cells; format: cell-based; conditions: MOLM-13, 24 h
Outline: as §2

IKZF4 = IKZF4 (Homo sapiens, UniProt Q9H2S9); test: Western blot of IKZF4 in MOLM-13 cells; format: cell-based; conditions: MOLM-13, 24 h
Outline: as §2

GSPT1 = GSPT1 (Homo sapiens, UniProt P15170+Q96SW2); test: Western blot of endogenous GSPT1; format: cell-based; conditions: degradation at micromolar concentrations, Figure S2D
MOLM-13 cells [12] = test: Quantitative global proteomics in MOLM-13 cells; format: cell-based, human; conditions: 50 nM, 2 h
MOLM-13 cells [13] = test: Flow cytometry for apoptosis and differentiation in MOLM-13 cells; format: cell-based, human; conditions: MOLM-13, 10 nM and 100 nM, 2 days
Outline: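 MOLM-13 cells were treated 48 h. For differentiation, cells were stained 20 min in the dark in 2% FBS RPMI for CD13-FITC/CD33-APC or CD14-FITC/CD11b-APC. Mean ± SEM of three experiments; Student's t test.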

MLL-AF9 Crbn^I391V cells [14] = test: Flow cytometry for apoptosis and differentiation in MLL-AF9 Crbn^I391V cells; format: cell-based, mouse; conditions: 10 nM, 24 h post treatment, dependent on humanized CRBN
[15] = system: MLL-AF9 Crbn^I391V leukemic cells; test: Colony assay of MLL-AF9 Crbn^I391V leukemic cells; format: cell-based, mouse; conditions: 10 nM, M3434 methylcellulose
Outline: (§4)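 Murine cells were plated on MethoCult M3434 methylcellulose with test compound: 500 sorted LSK cells from Crbn^I391V mice, or 1000 bone marrow cells from MLL-AF9 Crbn^I391V leukemic mice. Colonies were counted after 5 days and normalized. Cells came from n=3 mice. Mean ± SEM of biological replicates from two experiments.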

[16] = system: LSK cells from Crbn^I391V mice; test: Colony assay of Crbn^I391V LSK cells; format: cell-based, mouse; conditions: 10 nM, M3434 methylcellulose
Outline: as §4

[17] = system: primary AML patient samples; test: Colony assay of primary AML patient samples; format: cell-based, human; conditions: 10 nM, n = 8, compared to healthy adult bone marrow or cord blood cells
Outline: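 Primary AML patient cells, normal bone marrow or cord blood CD34+ HSPCs were plated at 5000 cells on methylcellulose with test compound. Colonies were counted after 7 days and normalized to control. Mean ± SEM of samples from more than three experiments.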

[18] = system: MOLM-13 and MOLM-14 cells; test: Combination viability assay with other AML drugs; format: cell-based, human; conditions: 72 h
Outline: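 MOLM-13 cells were co-treated with test compound plus midostaurin or cytarabine for 72 h. Viability was read by CellTiter-Glo luminescence. A representative of three independent experiments is shown, mean ± SEM of triplicates.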

[19] = read-out: IC50 (cell viability)

Chain of CK1α (P48729 whole entry): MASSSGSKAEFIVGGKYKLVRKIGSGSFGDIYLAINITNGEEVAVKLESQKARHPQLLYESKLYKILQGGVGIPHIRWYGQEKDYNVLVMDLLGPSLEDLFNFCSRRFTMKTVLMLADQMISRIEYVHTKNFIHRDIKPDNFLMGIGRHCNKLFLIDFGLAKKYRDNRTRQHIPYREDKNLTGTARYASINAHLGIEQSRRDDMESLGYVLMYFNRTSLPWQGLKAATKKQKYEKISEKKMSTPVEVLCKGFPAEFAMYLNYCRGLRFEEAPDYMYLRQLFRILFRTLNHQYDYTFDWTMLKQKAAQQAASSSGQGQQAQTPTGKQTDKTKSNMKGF
Chain of CK1α (Q96SW2 whole entry): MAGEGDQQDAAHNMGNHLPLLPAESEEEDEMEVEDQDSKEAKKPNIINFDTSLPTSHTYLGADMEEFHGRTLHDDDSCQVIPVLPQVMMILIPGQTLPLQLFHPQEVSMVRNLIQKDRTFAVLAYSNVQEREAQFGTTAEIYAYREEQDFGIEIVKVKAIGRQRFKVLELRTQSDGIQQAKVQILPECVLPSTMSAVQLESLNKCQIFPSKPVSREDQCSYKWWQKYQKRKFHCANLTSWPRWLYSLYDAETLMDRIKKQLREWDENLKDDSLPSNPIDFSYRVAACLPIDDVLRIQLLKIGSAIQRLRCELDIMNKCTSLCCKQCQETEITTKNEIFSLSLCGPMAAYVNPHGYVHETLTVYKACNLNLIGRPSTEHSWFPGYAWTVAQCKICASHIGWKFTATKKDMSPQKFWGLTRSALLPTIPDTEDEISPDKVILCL
Chain of CK1α (Q16531 whole entry partner): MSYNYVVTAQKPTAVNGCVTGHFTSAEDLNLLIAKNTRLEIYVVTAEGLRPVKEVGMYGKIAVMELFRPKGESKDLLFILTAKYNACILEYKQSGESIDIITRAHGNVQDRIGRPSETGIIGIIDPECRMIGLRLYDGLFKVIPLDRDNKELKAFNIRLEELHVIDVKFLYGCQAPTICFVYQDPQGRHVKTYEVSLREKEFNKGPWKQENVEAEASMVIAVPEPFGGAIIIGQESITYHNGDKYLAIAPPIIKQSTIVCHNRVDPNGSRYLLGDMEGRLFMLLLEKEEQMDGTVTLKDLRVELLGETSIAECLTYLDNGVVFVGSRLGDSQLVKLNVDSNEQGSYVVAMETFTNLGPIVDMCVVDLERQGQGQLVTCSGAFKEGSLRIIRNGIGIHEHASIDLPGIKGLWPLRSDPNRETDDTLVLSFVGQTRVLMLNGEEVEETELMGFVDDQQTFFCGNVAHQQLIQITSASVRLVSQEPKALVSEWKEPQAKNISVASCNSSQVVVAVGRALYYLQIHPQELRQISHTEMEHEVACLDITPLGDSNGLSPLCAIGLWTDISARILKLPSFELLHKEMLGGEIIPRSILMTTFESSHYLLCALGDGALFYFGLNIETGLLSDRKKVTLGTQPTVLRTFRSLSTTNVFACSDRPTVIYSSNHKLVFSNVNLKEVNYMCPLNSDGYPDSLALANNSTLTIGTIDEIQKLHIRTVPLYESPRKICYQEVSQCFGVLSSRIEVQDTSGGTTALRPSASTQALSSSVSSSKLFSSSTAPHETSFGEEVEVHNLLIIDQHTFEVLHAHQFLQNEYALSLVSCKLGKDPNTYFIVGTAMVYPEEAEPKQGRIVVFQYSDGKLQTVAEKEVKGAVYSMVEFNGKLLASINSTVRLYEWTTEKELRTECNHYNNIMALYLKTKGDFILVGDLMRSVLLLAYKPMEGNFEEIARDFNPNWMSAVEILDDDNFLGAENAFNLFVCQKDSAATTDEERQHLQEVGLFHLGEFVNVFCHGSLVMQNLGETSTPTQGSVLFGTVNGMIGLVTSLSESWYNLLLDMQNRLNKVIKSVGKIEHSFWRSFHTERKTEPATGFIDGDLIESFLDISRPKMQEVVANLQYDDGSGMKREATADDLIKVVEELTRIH
Chain of IKZF2 (Q9UKS7 whole entry): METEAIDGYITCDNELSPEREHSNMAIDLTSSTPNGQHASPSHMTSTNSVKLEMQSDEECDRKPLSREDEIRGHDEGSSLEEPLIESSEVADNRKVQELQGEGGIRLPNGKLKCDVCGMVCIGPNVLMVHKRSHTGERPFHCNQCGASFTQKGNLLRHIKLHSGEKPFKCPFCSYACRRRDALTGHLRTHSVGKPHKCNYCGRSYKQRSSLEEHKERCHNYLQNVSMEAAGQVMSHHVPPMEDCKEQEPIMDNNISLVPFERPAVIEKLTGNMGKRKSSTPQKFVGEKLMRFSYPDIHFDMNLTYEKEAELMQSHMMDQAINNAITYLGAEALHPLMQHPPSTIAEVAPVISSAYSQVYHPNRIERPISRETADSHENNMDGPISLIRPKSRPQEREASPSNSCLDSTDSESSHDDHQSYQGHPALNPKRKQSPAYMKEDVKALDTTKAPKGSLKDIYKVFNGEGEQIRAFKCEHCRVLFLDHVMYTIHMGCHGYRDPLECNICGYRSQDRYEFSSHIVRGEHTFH
Chain of IKZF2 (Q96SW2 whole entry): as the sequence (Q96SW2 whole entry) above
Chain of IKZF2 (Q16531 whole entry partner): as the sequence (Q16531 whole entry partner) above
Chain of CRBN (Q96SW2 whole entry): as the sequence (Q96SW2 whole entry) above
Chain of His-CULT and streptactin-CK1α (Q96SW2 318-426 limits assumed): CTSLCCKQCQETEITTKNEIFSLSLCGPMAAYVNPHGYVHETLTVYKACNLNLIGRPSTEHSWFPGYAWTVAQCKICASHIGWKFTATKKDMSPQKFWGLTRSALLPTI
Chain of His-CULT and streptactin-CK1α (P48729 whole entry): as the sequence (P48729 whole entry) above

COc1cccc2c1OCC(C(=O)Nc1ccc3c(c1)CN(C1CCC(=O)NC1=O)C3=O)=C2 (centres unmarked) [DEG-77, N-(2-(2,6-dioxopiperidin-3-yl)-1-oxoisoindolin-5-yl)-8-methoxy-2H-chromene-3-carboxamide]
IC50 (MOLM-13 cells [1]; [19]): 4 nM | IKZF2 degradation (Western blot) (IKZF2): maintained comparable activity | CK1α degradation (Western blot) (CK1α): maintained comparable activity | half-life (Pharmacokinetics in mice; female, Crbn^I391V, mouse, 223 mg/kg): 16.9 h | increase in solubility in DMSO compared to DEG-35 (Solubility in DMSO): 10 fold | degradation of IKZF2, CK1α, GSPT1 in bone marrow and splenic leukemic cells (MLL-AF9 Crbn^I391V cells [2]; one injection 223 mg/kg, 24, 48 and 72 h): degradation of IKZF2 and CK1α but not GSPT1 | body weight (MLL-AF9 Crbn^I391V cells [3]; 223 mg/kg weekly): without loss of total body weight | survival (MLL-AF9 Crbn^I391V cells [3]; 223 mg/kg weekly, vehicle 35 days): 66 days | leukemia progression in secondary transplant (MLL-AF9 Crbn^I391V cells [3]; cells from mice treated in the primary transplant): pronounced delay in leukemia progression | survival (MOLM-13 cells [4]; 223 mg/kg weekly): increased survival | survival (AML PDX#2; 223 mg/kg weekly from 4 weeks post-transplant): significant extension of survival | engraftment of PDX cells in the bone marrow (AML PDX#2; after a single injection, >85% prior to treatment): around 40% | WBC counts [5]: modest reduction of WBC counts | platelets and RBC counts [5]: remained unchanged | stem cell compartment frequency [5]: reduced HSC and MPP1 frequency | survival (MLL-AF9 Crbn^I391V cells [6]): significant increase in survival

COc1ccc2cc(C(=O)Nc3ccc4c(c3)CN(C3CCC(=O)NC3=O)C4=O)ccc2c1 (centres unmarked) [DEG-35, N-(2-(2,6-dioxopiperidin-3-yl)-1-oxoisoindolin-5-yl)-6-methoxy-2-naphthamide]
IC50 (MOLM-13 cells [1]; [19]): 5 nM | IC50 (MOLM-13 cells [1]; read-out: IC50 (viability)): 5.7 nM | cellular growth inhibition (MOLM-13 cells [1]; unlike lenalidomide, Figure 1E): inhibited cellular growth | IC50 values (growth) (panel of AML cell lines): single digit nM to low μM | IC50 [7]: 9.2 nM | IC50 [8]: 100 nM | IC50 (AML PDX cells): 5.2 nM | IC50 [9]: 15.7 nM | DCmax CK1α (CK1α-GFP fusion protein): 84% | DCmax IKZF2 [10]: 92% | DCmax IKZF1-GFP (IKZF1(zinc finger 2)-GFP): 12% | DCmax GSPT1-GFP (GSPT1-GFP): 24% | Kd (CRBN): 473 nM | ternary complex between CRBN and CK1α [11]: significantly stronger ternary complex | IKZF2 degradation (Western blot) (IKZF2): efficiently degraded IKZF2 | CK1α degradation (Western blot) (CK1α): efficiently degraded CK1α | concentrations depleting CK1α (as low as) (CK1α; MOLM-13, 24 h, Western blot): 1 to 10 nM | activity against IKZF1 (Western blot) (IKZF1): limited activity | activity against IKZF3 (Western blot) (IKZF3): limited activity | activity against IKZF4 (Western blot) (IKZF4): limited activity | endogenous GSPT1 degradation (Western blot) (GSPT1): limited degradation at nanomolar concentrations | CK1α rank in global proteomics (MOLM-13 cells [12]): most significantly downregulated protein | apoptosis induction and myeloid differentiation (MOLM-13 cells [13]): significant dose-dependent apoptosis induction and myeloid differentiation | apoptosis and myeloid differentiation (MLL-AF9 Crbn^I391V cells [14]): resulted in apoptosis and myeloid differentiation at nanomolar concentrations | reduction of colonies [15]: half | LSK derived colonies [16]: not affected | colony formation [17]: reduced colony formation | sensitivity to DEG-35 on co-treatment with cytarabine [18]: more sensitive | sensitivity to DEG-35 on co-treatment with midostaurin [18]: more sensitive | half-life (Pharmacokinetics in mice; male, CD1, mouse): 2.5 h | degradation of CK1α and IKZF2 in leukemic cells from bone marrow and spleen (MLL-AF9 Crbn^I391V cells [2]; single dose 50 mg/kg, 24 h and 72 h): efficient degradation of CK1α and IKZF2 | body weight (MLL-AF9 Crbn^I391V cells [3]; 50 mg/kg): without overt weight loss | leukemia progression (MLL-AF9 Crbn^I391V cells [3]; 50 mg/kg, vs DMSO): delayed leukemia progression | body weight (MOLM-13 cells [4]; 50 mg/kg): without overt weight loss | disease burden (spleen and liver weights) (MOLM-13 cells [4]; 50 mg/kg): decreased spleen and liver weights | survival (MOLM-13 cells [4]; 50 mg/kg): significantly prolonged survival | survival (AML PDX#2; AML PDX#2, DEG-35 vs DMSO): significant prolonged survival
